Source: PubChem (several laboratories)
A selection: hits, their analogues and other compounds. The true share with any hit is near 4.5%.
NS3 helicase inh: HCV NS3 helicase inhibition | inhibition, % at 10.9 µM | NS3 helicase DNA unwinding, Cy5 molecular beacon fluorescence | AID 1800 | 290,000 tested, 0.56% active;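 active = inhibition above the mean of all tested compounds plus 3 SD, set per campaign, cut at about 35% in these data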;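 also: 0% = DMSO wells and 100% = thioflavine S control wells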
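Assay system: hepatitis C virus NS3 helicase domain fragment enzyme. Also added: annealed dual-labelled DNA beacon duplex, ATP-started. Timing: 1 h reaction at 25 °C, ATP-initiated. Technique: Cy5 fluorescence at 0 and 60 min, beacon hairpin quenching. Evaluation: % inhibition of unwinding. Replication: one well per compound.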
CHOP inh: CHOP inhibition in unfolded protein response; inhibition, % at 10 µM; CHO-K1 CHOP-promoter luciferase, tunicamycin-induced, 15-18 h; AID 2732; 220,000 tested, 3.8% active;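 active = compounds that reduced the stress-induced luciferase reporter signal by more than about 70% of percent inhibition, limit read from the data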;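 also: 0% = tunicamycin plus vehicle and 100% = wells without tunicamycin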
XBP1 UPR activ: activators of adaptive arm of unfolded protein response (XBP1) | CHO-XBP1 luciferase reporter, IRE1-XBP1 UPR activation, luminescence; percent of tunicamycin response, DMSO as zero | activation, % at 20 µM | 330,000 tested, 0.33% active;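 active = versus positive control, 20 µM dose yields 30% or more activation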;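 also: 100% = tunicamycin at 10 µg/mL and 0% = DMSO only wells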
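Test system: CHO-XBP1 luciferase reporter cells | Buffer or medium: Serum-containing F12 medium, 10% FBS | Schedule: 6 h compound exposure at 37 °C, 5% CO2 | Detection: Steady-Glo luciferase glow luminescence, 10 min after reagent addition | Read-out basis: Activation, % of tunicamycin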
PfM18AAP inh-1: blocks P. falciparum M18 aspartyl aminopeptidase; inhibition, % at 7.35 µM; 290,000 tested, 1.2% active; recombinant PfM18AAP, H-Glu-NHMec fluorogenic cleavage; AID 1822;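 active = inhibition above the campaign mean inhibition over all tested compounds plus 3 SD, cut at about 28% in these data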;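 also: 0% = plate median of test compound wells and 100% = 2 mM ZnCl2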
CHOP UPR activ: activators of apoptotic arm of unfolded protein response (CHOP); 330,000 tested, 0.34% active; activation, % at 10 µM; CHO-CHOP luciferase reporter, UPR activation, luminescence; percent of tunicamycin response over DMSO baseline;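 active = at 10 µM dose, activation of 40% or more, normalized to positive control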;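 also: 100% = tunicamycin at 10 µg/mL and 0% = DMSO alone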
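Evaluation: % reporter activation, DMSO baseline versus tunicamycin full activation; System: CHO-CHOP luciferase reporter cell line; Input: 500 cells/well; Incubation: 6 h compound treatment, 37 °C; Measured by: Steady-Glo luciferase luminescence; Dosing: one dose, 10 µM in 0.5% DMSO; Buffer or medium: F12 medium, 10% FBS; Benchmarks: positive tunicamycin 10 µg/mL, negative DMSO alone.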
p97 inhibitor: human p97 ATPase inhibition | P55072 | recombinant p97 ATPase, Kinase-Glo ATP luminescence, 3 h | inhibition, % at 8 µM | 220,000 tested, 0.42% active; in the data active = inhibition above about 15%;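 also: 0% = DMSO vehicle and 100% = wells lacking enzyme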
Target sequence (P55072 whole entry, looked up): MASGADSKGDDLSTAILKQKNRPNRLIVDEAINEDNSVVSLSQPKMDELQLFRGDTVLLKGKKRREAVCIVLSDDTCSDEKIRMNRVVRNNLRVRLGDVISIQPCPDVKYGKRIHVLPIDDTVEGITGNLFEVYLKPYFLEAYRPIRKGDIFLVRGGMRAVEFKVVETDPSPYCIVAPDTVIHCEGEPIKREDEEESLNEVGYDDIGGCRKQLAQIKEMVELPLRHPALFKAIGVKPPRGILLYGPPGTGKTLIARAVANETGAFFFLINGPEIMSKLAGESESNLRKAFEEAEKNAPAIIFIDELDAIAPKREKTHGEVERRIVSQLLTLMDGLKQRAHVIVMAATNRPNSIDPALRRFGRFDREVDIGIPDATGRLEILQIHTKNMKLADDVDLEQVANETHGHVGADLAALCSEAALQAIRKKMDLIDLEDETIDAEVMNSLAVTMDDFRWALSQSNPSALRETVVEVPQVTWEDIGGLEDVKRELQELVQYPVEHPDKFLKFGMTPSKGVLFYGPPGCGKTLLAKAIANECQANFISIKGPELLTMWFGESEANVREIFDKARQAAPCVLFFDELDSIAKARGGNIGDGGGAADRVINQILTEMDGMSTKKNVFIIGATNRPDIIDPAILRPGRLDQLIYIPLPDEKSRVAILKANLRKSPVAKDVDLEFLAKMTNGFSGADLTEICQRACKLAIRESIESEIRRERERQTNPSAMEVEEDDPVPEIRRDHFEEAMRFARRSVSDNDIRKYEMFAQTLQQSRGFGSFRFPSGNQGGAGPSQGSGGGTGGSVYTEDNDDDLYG
PfM18AAP inh-2: PfM18AAP inhibition, confirmation. 2,400 tested, 28% active. AID 2170. recombinant PfM18AAP, H-Glu-NHMec fluorogenic cleavage. inhibition, % at 7.35 µM. shares compounds with PfM18AAP inh-1;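 active = mean inhibition over replicate wells above the hit cutoff set for the earlier primary screen, cut at about 29% in these data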;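 also: 0% = median of test compound wells and 100% = 2 mM ZnCl2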
CTSL1 confirm: Cathepsin L (human) inhibition, confirmation; shares compounds with PfM18AAP inh-1; purified cathepsin L1, Z-Leu-Arg-MCA fluorescence; inhibition, % at 5.96 µM; 2,400 tested, under 10 active; AID 2178;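 active = average inhibition across replicates above the hit cutoff set in the earlier primary screen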;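 also: 0% = median of test compound wells and 100% = Z-Phe-Ala-diazomethylketone 1 µM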
Numbers without * were called inactive; . = no result shown.

SMILES	NS3 helicase inh	CHOP inh	XBP1 UPR activ	PfM18AAP inh-1	CHOP UPR activ	p97 inhibitor	PfM18AAP inh-2	CTSL1 confirm
CCCCCOC(=O)Nc1ccc(S(=O)(=O)Nn2cnnc2)cc1	2	-4	0	46*	-3	-1	48*	0
CC(=O)Nc1sc2c(c1C(c1cccc(Cl)c1)N1CCN(CCO)CC1)CCCC2 (configuration not stated)	-40	38	0	4	1	-2	.	.
CCOC(=O)N1CCN(S(=O)(=O)c2ccc(C(=O)NNc3nc4c(C)cccc4s3)cc2)CC1	-2	13	2	38*	1	7	-16	5
CCCc1ccc(-c2cc(C(=O)N/N=C/c3ccc([N+](=O)[O-])o3)c3ccccc3n2)cc1	10	23	0	3	3	0	.	.
Cc1nc(NC(C)c2ccccc2)c2c3c(sc2n1)CCC3 (configuration not stated)	-2	67	-3	-3	-2	-5	.	.
Cc1cc(OCC(=O)Nn2cnnc2)c(C)cc1Br	7	-9	0	46*	1	0	55*	-2
COc1cc(-c2nnc(SCc3cc(=O)oc4cc(O)c(O)cc34)o2)cc(OC)c1OC	15	15	4	35*	0	8	2	5
CCN(CC)c1ccc(/C=N/n2c(=S)[nH]nc(C)c2=O)cc1	9	-6	-4	35*	-3	-4	-38	2
CCOC(=O)N1CCC(NC(=O)c2cc(C(=O)Nc3cccc(OC)c3)ccc2CO)CC1	-13	14	-2	-1	-2	-3	.	.
COc1cc(O)c(NC(C)=O)c2nonc12	7	.	-3	33*	2	8	27	1
CC(C)(CNC(=O)c1cccs1)N1CCOCC1	.	.	1	.	-2	.	.	.
O=C1OC(Nc2ccc3c(c2)OCO3)c2ccccc21 (configuration not stated)	7	17	0	45*	1	1	22	4
O=C1CC(Sc2nnc(-c3ccccc3O)o2)C(=O)N1c1ccccc1 (configuration not stated)	2	7	-12	-46	-3	6	.	.
COc1ccc(Oc2nc(-c3cccnc3)nc3ccccc23)cc1	-7	18	6	-1	3	-1	.	.
CCn1c(C)nc2cc(C(=O)N/N=C/c3ccc(O)c(O)c3O)ccc21	34	24	.	47*	.	8	38*	1
Nc1cc(C(=O)O)ccc1Nc1ccccc1	23	-10	2	54*	-1	-6	-5	0
NNc1ccc2nncn2n1	3	24	-2	40*	1	5	39*	-5
N#CC1=C(N)SC(C(=O)c2ccccc2)C1c1cccs1 (configuration not stated)	27	-6	-2	8	0	4	.	.
CCc1ccc(C2C(C(C)=O)=C(C(=O)OC)Nc3nnnn32)cc1 (configuration not stated)	1	1	0	7	0	3	.	.
COc1cc(/C=C/C(=O)N2CCCc3ccccc32)cc(OC)c1OC	-6	32	6	7	-3	1	.	.
CC(C)N(C(C)C)S(=O)(=O)c1ccc(NN)nc1	-11	1	0	38*	1	2	37*	3
COc1cc(CNc2ccc(CNc3ncn[nH]3)cc2)ccc1OCC(=O)NC(C)(C)C	9	6	-1	47*	1	-4	-35	-8
COc1ccc(-c2cn(-c3ccc(C)c(C)c3)c(=S)[nH]2)cc1OC	-3	.	-2	32*	-2	.	6	-2
O=C(NC12CC3CC(CC(C3)C1)C2)c1ccc([N+](=O)[O-])o1	-1	.	0	3	22	.	.	.
Cc1c(C#N)c(O)n(CCO)c(=O)c1N=Nc1ccccc1	1	28	4	2	0	6	.	.
SMILES	NS3 helicase inh	CHOP inh	XBP1 UPR activ	PfM18AAP inh-1	CHOP UPR activ	p97 inhibitor	PfM18AAP inh-2	CTSL1 confirm
O=C(Nn1cnnc1)c1cc(Br)ccc1Cl	-4	.	-4	60*	-2	.	55*	-3
Cc1ccc(NC(=O)CC(C)c2ccccc2)cc1S(=O)(=O)N1CCOCC1 (configuration not stated)	.	.	-2	.	-1	.	.	.
COc1nc(OCC#N)nc(N2CCCCC2)n1	-12	5	-1	-3	0	9	.	.
O=C(NNc1nccc(C(F)(F)F)n1)Nc1cccc(Cl)c1	2	.	3	46*	2	.	14	-2
NC(=S)NNC(=S)Nc1ccccc1	1	4	-4	42*	0	-3	2	-2
CC(=O)c1ccc(OCC(C)Oc2ccc(C#N)cc2)cc1 (configuration not stated)	2	16	-1	6	0	0	.	.
O=C(NNc1cc(Cl)ccc1Cl)c1c(F)cccc1Cl	20	1	-1	19	1	-3	.	.
O=C(CC1C(=O)NCCN1CCCc1ccccc1)NCCc1ccccc1Cl (configuration not stated)	-61	.	-6	16	1	.	.	.
OCCCn1c(CCNc2nc(-c3ccc(F)cc3)cs2)nc2cc(C(F)(F)F)ccc21	.	.	-2	.	-1	.	.	.
CN1CCN(C(c2ccccn2)c2cc(Cl)c3cccnc3c2O)CC1 (configuration not stated)	13	-61	-1	-7	-1	5	.	.
Cc1sc2c(c1C)C(=O)NC(c1cccc(O)c1)N2 (configuration not stated)	9	14	2	49*	2	5	-8	2
Cc1nc(SCc2ccc(O)c([N+](=O)[O-])c2)c([N+](=O)[O-])[nH]1	-3	-2	-1	47*	3	7	-3	3
Cc1c(NC(=S)N/N=C\c2ccccc2O)c(=O)n(-c2ccccc2)n1C	4	38	-2	36*	1	3	-2	3
COc1cc2c(cc1OC)CN(C(=O)c1ccc(Cl)c(S(=O)(=O)N3CCCC3)c1)CC2	.	.	1	.	1	.	.	.
COc1ccc(/C=C2\CCc3ccccc3C2=O)cc1O	-11	.	19	14	0	.	.	.
